From ChEMBL document CHEMBL1146752, “Oxamyl dipeptide caspase inhibitors developed for the treatment of stroke” (Bioorg Med Chem Lett, 2004)

Assays:
[1] = species on record: Rattus norvegicus; assay: Inhibitory activity evaluated against rat Con A embryonic cortical neurons in cellular assay; type: functional
[2] = system: THP-1; assay: Inhibitory activity evaluated against human THP-1 cell line in cellular assay; type: functional, cell-based
Method in brief: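 Human cells (monocytes; THP-1 line) in a caspase-1-dependent cellular assay run for 24 h at 37 °C. Read-out is IC50 (µM).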

[3] = system: SKW 6.4; assay: Inhibitory activity was evaluated against human SKW 6.4 cell line in cellular assay; type: functional, cell-based
Method in brief: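 Cellular assay (Con A; SKW 6.4 cells) run for 24 h at 37 °C. Read-out is IC50 (µM).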

[4] = system: Jurkat; assay: Inhibitory activity evaluated against human jurkat cell line in cellular assay; type: functional, cell-based
Method in brief: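 Human Jurkat cells, in an assay where caspase-8 is relevant but other caspases also contribute. Run for 24 h at 37 °C. Read-out is IC50 (µM).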

## CC(C)[C@H](NC(=O)C(=O)Nc1c(F)c(F)c(F)c(F)c1F)C(=O)N[C@@H](CC(=O)O)C(=O)COc1c(F)c(F)cc(F)c1F
[1]
  IC50: 2900 nM
[2]
  IC50: 470 nM
[3]
  IC50: 14000 nM
[4]
  IC50: 390 nM

## CC(C)[C@H](NC(=O)C(=O)Nc1cc(F)c(F)c(F)c1F)C(=O)N[C@@H](CC(=O)O)C(=O)COc1c(F)c(F)cc(F)c1F
[1]
  IC50: 3500 nM
[2]
  IC50: 570 nM
[3]
  IC50: 1190 nM
[4]
  IC50: 40 nM

## CC(C)[C@H](NC(=O)C(=O)Nc1c(F)cccc1F)C(=O)N[C@@H](CC(=O)O)C(=O)COc1c(F)c(F)cc(F)c1F
[1]
  IC50: 1000 nM
[2]
  IC50: 380 nM
[3]
  IC50: 1630 nM
[4]
  IC50: 136 nM

## CC(C)[C@H](NC(=O)C(=O)NCc1ccccc1)C(=O)N[C@@H](CC(=O)O)C(=O)COc1c(F)c(F)cc(F)c1F
[1]
  IC50: 1500 nM
[2]
  IC50: 570 nM
[3]
  IC50: 910 nM
[4]
  IC50: 77.1 nM

## CC(C)[C@H](NC(=O)C(=O)Nc1ccccc1Br)C(=O)N[C@@H](CC(=O)O)C(=O)COc1c(F)c(F)cc(F)c1F
[1]
  IC50: 400 nM
[2]
  IC50: 540 nM
[4]
  IC50: 356 nM

## CC(C)[C@H](NC(=O)C(=O)Nc1cc(C(C)(C)C)ccc1C(C)(C)C)C(=O)N[C@@H](CC(=O)O)C(=O)COc1c(F)c(F)cc(F)c1F
[1]
  IC50: 2000 nM
[2]
  IC50: 2640 nM
[3]
  IC50: 1870 nM
[4]
  IC50: 17 nM

## CC(C)[C@H](NC(=O)C(=O)Nc1ccc2cc3ccccc3cc2c1)C(=O)N[C@@H](CC(=O)O)C(=O)COc1c(F)c(F)cc(F)c1F
[1]
  IC50: 550 nM
[2]
  IC50: 660 nM
[3]
  IC50: 750 nM
[4]
  IC50: 150 nM

## CC(C)C[C@H](NC(=O)C(=O)Nc1cccc2ccccc12)C(=O)N[C@@H](CC(=O)O)C(=O)COc1c(F)cc(F)cc1F
[1]
  IC50: 4610 nM
[4]
  IC50: 535 nM

## CC(C)[C@H](NC(=O)C(=O)NC1CCCc2ccccc21)C(=O)N[C@@H](CC(=O)O)C(=O)COc1c(F)c(F)cc(F)c1F (stereo partly drawn)
[1]
  IC50: 2400 nM
[2]
  IC50: 2910 nM
[3]
  IC50: 860 nM
[4]
  IC50: 370 nM

## CC(C)[C@H](NC(=O)C(=O)Nc1ccc2c(c1)CCC2)C(=O)N[C@@H](CC(=O)O)C(=O)COc1c(F)c(F)cc(F)c1F
[1]
  IC50: 1000 nM
[2]
  IC50: 1280 nM
[3]
  IC50: 270 nM
[4]
  IC50: 41 nM

## CC(C)(C)C(NC(=O)C(=O)Nc1cccc2ccccc12)C(=O)N[C@@H](CC(=O)O)C(=O)COc1c(F)c(F)cc(F)c1F (stereo partly drawn)
[1]
  IC50: 2900 nM
[2]
  IC50: 270 nM

## CC(C)[C@H](NC(=O)C(=O)Nc1ccncc1)C(=O)N[C@@H](CC(=O)O)C(=O)COc1c(F)c(F)cc(F)c1F
[1]
  IC50: 50000 nM
[2]
  IC50: 5670 nM
[3]
  IC50: 30100 nM
[4]
  IC50: 15800 nM

## CC(C)[C@H](NC(=O)C(=O)Nc1ccccc1Cc1ccccc1)C(=O)N[C@@H](CC(=O)O)C(=O)COc1c(F)c(F)cc(F)c1F
[1]
  IC50: 2000 nM
[2]
  IC50: 180 nM
[3]
  IC50: 1560 nM
[4]
  IC50: 9 nM

## CC(C)[C@H](NC(=O)C(=O)Nc1ccccc1Oc1ccccc1)C(=O)N[C@@H](CC(=O)O)C(=O)COc1c(F)c(F)cc(F)c1F
[1]
  IC50: 2500 nM
[2]
  IC50: 1770 nM
[3]
  IC50: 1780 nM
[4]
  IC50: 660 nM

## COc1ccccc1NC(=O)C(=O)N[C@H](C(=O)N[C@@H](CC(=O)O)C(=O)COc1c(F)c(F)cc(F)c1F)C(C)C
[1]
  IC50: 2500 nM
[2]
  IC50: 400 nM
[3]
  IC50: 1200 nM
[4]
  IC50: 310 nM

## O=C(O)C[C@H](NC(=O)C1CCC(NC(=O)C(=O)Nc2cccc3ccccc23)C1)C(=O)COc1c(F)c(F)cc(F)c1F (stereo partly drawn)
[1]
  IC50: 2500 nM
[2]
  IC50: 930 nM

## CCCCC(NC(=O)C(=O)Nc1cccc2ccccc12)C(=O)N[C@@H](CC(=O)O)C(=O)COc1c(F)c(F)cc(F)c1F (stereo partly drawn)
[1]
  IC50: 1000 nM

## CC(C)[C@H](NC(=O)C(=O)Nc1ccc(Cl)c2ccccc12)C(=O)N[C@@H](CC(=O)O)C(=O)COc1c(F)c(F)cc(F)c1F
[1]
  IC50: 750 nM
[2]
  IC50: 610 nM
[3]
  IC50: 2450 nM
[4]
  IC50: 30 nM

## CC(C)[C@H](NC(=O)C(=O)Nc1cccc2ccccc12)C(=O)N[C@@H](CC(=O)O)C(=O)COc1c(F)cc(F)cc1F
[1]
  IC50: 300 nM
[4]
  IC50: 5.2 nM

## O=C(O)C[C@H](NC(=O)C(NC(=O)C(=O)Nc1cccc2ccccc12)C1CCCCC1)C(=O)COc1c(F)c(F)cc(F)c1F (stereo partly drawn)
[1]
  IC50: 1500 nM
[2]
  IC50: 1440 nM

## CC(C)[C@H](NC(=O)C(=O)NN(c1ccccc1)c1ccccc1)C(=O)N[C@@H](CC(=O)O)C(=O)COc1c(F)c(F)cc(F)c1F
[1]
  IC50: 4870 nM
[2]
  IC50: 780 nM
[3]
  IC50: 2240 nM
[4]
  IC50: 190 nM

## CC(C)C[C@H](NC(=O)C(=O)Nc1cccc2ccccc12)C(=O)N[C@@H](CC(=O)O)C(=O)COC(=O)c1c(Cl)cccc1Cl
[1]
  IC50: 500 nM
[4]
  IC50: 1300 nM

## CC(C)[C@H](NC(=O)C(=O)Nc1ccccc1)C(=O)N[C@@H](CC(=O)O)C(=O)COc1c(F)c(F)cc(F)c1F
[1]
  IC50: 1500 nM
[2]
  IC50: 70 nM
[3]
  IC50: 940 nM
[4]
  IC50: 430 nM

## CC(C)[C@H](NC(=O)C(=O)NC(c1ccccc1)c1ccccc1)C(=O)N[C@@H](CC(=O)O)C(=O)COc1c(F)c(F)cc(F)c1F
[1]
  IC50: 7300 nM
[2]
  IC50: 170 nM
[4]
  IC50: > 200000 nM

## CC(C)C[C@H](NC(=O)C(=O)Nc1cccc2ccccc12)C(=O)N[C@@H](CC(=O)O)C(=O)COc1c(F)c(F)cc(F)c1F
[1]
  IC50: 2580 nM
[4]
  IC50: 2500 nM

## O=C(O)C[C@H](NC(=O)[C@H](Cc1ccccc1)NC(=O)C(=O)Nc1cccc2ccccc12)C(=O)COc1c(F)c(F)cc(F)c1F
[1]
  IC50: 2700 nM
[2]
  IC50: 1260 nM

## O=C(O)C[C@H](NC(=O)C1CCCCN1C(=O)C(=O)Nc1cccc2ccccc12)C(=O)COc1c(F)c(F)cc(F)c1F (stereo partly drawn)
[1]
  IC50: 16000 nM

## CC(C)[C@H](NC(=O)C(=O)Nc1cccc2ccccc12)C(=O)N[C@@H](CC(=O)O)C(=O)COP(C)(=O)c1ccccc1 (stereo partly drawn)
[1]
  IC50: 2000 nM
[2]
  IC50: 90 nM

## CC(C)[C@H](NC(=O)C(=O)N(C)c1cccc2ccccc12)C(=O)N[C@@H](CC(=O)O)C(=O)COc1c(F)c(F)cc(F)c1F
[1]
  IC50: > 50000 nM
[3]
  IC50: > 100000 nM
[4]
  IC50: > 100000 nM

## CC(C)[C@H](NC(=O)C(=O)Nc1cccc2ccccc12)C(=O)N[C@@H](CC(=O)O)C(=O)COc1c(F)cccc1F
[1]
  IC50: 450 nM
[2]
  IC50: 480 nM

## CC(C)[C@H](NC(=O)C(=O)Nc1cccc2ccccc12)C(=O)N[C@@H](CC(=O)O)C(=O)COc1ccc(-c2ccccc2)cc1
[1]
  IC50: > 50000 nM
[2]
  IC50: 1120 nM

## O=C(O)C[C@H](NC(=O)C1Cc2ccccc2N1C(=O)C(=O)Nc1cccc2ccccc12)C(=O)COc1c(F)c(F)cc(F)c1F (stereo partly drawn)
[1]
  IC50: 50000 nM
[2]
  IC50: 22100 nM

## CC(C)[C@H](NC(=O)C(=O)Nc1cccc2ccccc12)C(=O)N[C@@H](CC(=O)O)C(=O)COP(=O)(c1ccccc1)c1ccccc1
[1]
  IC50: 650 nM
[2]
  IC50: 650 nM

## COC(=O)c1cc(OCC(=O)[C@H](CC(=O)O)NC(=O)[C@@H](NC(=O)C(=O)Nc2cccc3ccccc23)C(C)C)no1
[1]
  IC50: 9000 nM
[2]
  IC50: 280 nM

## CC(C)[C@H](NC(=O)C(=O)Nc1cccc2ccccc12)C(=O)N[C@@H](CC(=O)O)C(=O)COc1c(F)c(F)cc(F)c1F
[1]
  IC50: 550 nM
[4]
  IC50: 6.1 nM

## O=C(O)C[C@H](NC(=O)C(NC(=O)C(=O)Nc1cccc2ccccc12)c1ccccc1)C(=O)COc1c(F)c(F)cc(F)c1F (stereo partly drawn)
[1]
  IC50: 500 nM
[2]
  IC50: 2770 nM

## CC(C)[C@H](NC(=O)C(=O)Nc1cccc2ccccc12)C(=O)N[C@@H](CC(=O)O)C(=O)COc1ccc2ccccc2c1
[1]
  IC50: 7300 nM
[2]
  IC50: 1930 nM

## CC(C)[C@H](NC(=O)C(=O)Nc1cccc2ccccc12)C(=O)N[C@@H](CC(=O)O)C(=O)COc1ccnc(C(F)(F)F)n1
[1]
  IC50: 2000 nM
[2]
  IC50: 250 nM

## CC(C)[C@H](NC(=O)C(=O)Nc1cccc2ccccc12)C(=O)N[C@@H](CC(=O)O)C(=O)COc1cccc2ccccc12
[1]
  IC50: 2700 nM
[2]
  IC50: 3060 nM

## CC(C)[C@H](NC(=O)C(=O)Nc1cccc2ccccc12)C(=O)N[C@@H](CC(=O)O)C(=O)COS(=O)c1ccccc1 (stereo partly drawn)
[1]
  IC50: > 50000 nM
[2]
  IC50: 8300 nM

## CC(C)[C@H](NC(=O)C(=O)NOCc1ccccc1)C(=O)N[C@@H](CC(=O)O)C(=O)COc1c(F)c(F)cc(F)c1F
[1]
  IC50: 15000 nM
[2]
  IC50: > 32000 nM
[4]
  IC50: 30800 nM

## O=C(O)C[C@H](NC(=O)[C@H](CCc1ccccc1)NC(=O)C(=O)Nc1cccc2ccccc12)C(=O)COc1c(F)c(F)cc(F)c1F
[1]
  IC50: 3000 nM
[2]
  IC50: 7530 nM

## CC(C)[C@H](NC(=O)C(=O)Nc1cccc2ccccc12)C(=O)N[C@@H](CC(=O)O)C(=O)COC(=O)c1c(Cl)cccc1Cl
[1]
  IC50: 350 nM
[4]
  IC50: 4.3 nM
